Source: PubChem (several laboratories)
Rows were chosen to be rich in hits. Some 8.9% of all compounds tested hit in one or more screens of this group.
MT stabilize HCS: microtubule stabilizers in HeLa cells. 200,000 compounds, 0.83% hits. HeLa tubulin immunostaining HCS, 24 h; share of cells brighter than vehicle mean+2SD. % tubulin-high responders, % at 10 µM;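 active = plate Z-score above 3 for both tubulin-high and condensed-nucleus cell shares, with cell loss under 80%, at 10 µM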;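 note: anti alpha tubulin signal scored within the nucleus-defined area of each cell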
b-catenin transl: modulators of beta-catenin nuclear translocation | HeLa beta-catenin nuclear translocation, immunofluorescence imaging | nuclear translocation activity, % at 5 µM | 190,000 compounds, 0.3% hits;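 active = nuclear translocation activity above 50% at 5 µM, with a well cell count of 50 or more; inconclusive = wells under 50 cells across six images, flagged as toxic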;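 note: per-cell ratio of nuclear to cytoplasmic median beta-catenin stain intensity; plate controls were DMSO negative control for no effect and GSK-3 inhibitor IX positive control for full effect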
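Read-out: Nuclear/cytoplasmic beta-catenin signal ratio, % activation | Assay system: Human HeLa cell line | Times: 24 h compound exposure at 37°C, 5% CO2 | Signal: Fluorescence imaging of beta-catenin antibody stain plus DAPI | Dosing: 5 µM primary, 0.02–20 µM confirmation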
HSV replic up: HSV replication enhancement; HSV replication augmentation in cells, fold increase; maximum fold increase; 220,000 compounds, 0.005% hits; AID 1956; in the data active = maximum fold increase above about 1.5; inconclusive = no clear call, values can overlap the other calls; tested in PC3 cells
Dynein transport: blocks dynein driven cargo transport along microtubules. 3617.4 mouse cells, GR-EGFP nuclear translocation imaging; test concentration mostly 20 µM; stimulated with dexamethasone, 1 µM; hits give low values. z-score, hits read low. 220,000 compounds, 0.47% hits. AID 1381;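 active = plate z-score of nuclear minus cytoplasmic receptor signal below a set negative limit, without overly bright fluorescence or cell loss, cut at about -3.5 in these data, passing the limit was not always enough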;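 note: z-score of nuclear minus cytoplasmic ring GR-EGFP intensity difference per well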
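Buffer or medium: Induction medium lacking tetracycline, stripped serum | Also added: Dexamethasone agonist, 1.0 µM final, for 30 min | Timing: 48 h induction, 1 h compound, 30 min dex at 37 °C | Detection: Formaldehyde fixation, Hoechst nuclear stain, 10x automated fluorescence imaging | Measure: Nuclear versus cytoplasmic GR-EGFP signal, averaged per well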
Lmaj promast: Leishmania major promastigote growth inhibition | Leishmania major promastigotes, resazurin fluorescence viability | inhibition, % at 10 µM | 200,000 compounds, 9% hits | AID 1063; in the data active = inhibition above about 50%;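 note: promastigotes grown with compound for 44 hours at 28 °C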
Starred values were filed as active, the others as inactive.

How did Cn1cccc1CC(=O)N/N=C/c1ccco1 do in these assays?
b-catenin transl: -1; HSV replic up: inactive; Dynein transport: 3.3

What do the screens show for `O=C(/C=C1\NC2(CCCC2)Cc2ccccc21)C(=O)N/N=C/c1ccccc1O`?
MT stabilize HCS: 6; b-catenin transl: 2; HSV replic up: inactive; Dynein transport: -0.34; Lmaj promast: 99*

How did CCn1cc(Br)c(C(=O)Nc2ccc(C(=O)OC(C)C)cc2)n1 do in these assays?
MT stabilize HCS: 3; b-catenin transl: -3; HSV replic up: inactive; Dynein transport: 0.085; Lmaj promast: 17

How did O=C(CSc1c2c(nc3cc(Cl)ccc13)CCCC2)NCCCN1CCOCC1 do in these assays?
MT stabilize HCS: 4; b-catenin transl: -1; HSV replic up: inactive; Dynein transport: -2.8; Lmaj promast: 32

Results for C=CCc1cccc(Cl)c1OCCON1C(=O)CCC1=O ?
MT stabilize HCS: 2; b-catenin transl: -5; HSV replic up: inactive; Dynein transport: 1.1; Lmaj promast: -1

Results for O=C(C[N+]1(CC#Cc2ccccc2)CCCCC1)c1ccccc1 ?
MT stabilize HCS: 3; b-catenin transl: -1; HSV replic up: inactive; Dynein transport: -0.11; Lmaj promast: 45

Results for O=[N+]([O-])c1cc(-c2nc3nc4ccccc4nc3n2CCc2ccccc2)cc([N+](=O)[O-])c1 ?
MT stabilize HCS: 4; b-catenin transl: 2; HSV replic up: inactive; Dynein transport: -0.22; Lmaj promast: 61*

What do the screens show for `O=C1N/C(=C\c2ccccc2)c2ccccc21`?
MT stabilize HCS: 20*; b-catenin transl: 1; HSV replic up: inactive; Dynein transport: 2.5; Lmaj promast: 0

What do the screens show for `CC(C)CCNC(=O)CN(C(=O)CCC(=O)Nc1ccccn1)c1ccc(F)c(Cl)c1`?
MT stabilize HCS: 2; b-catenin transl: -2; HSV replic up: inactive; Dynein transport: -0.76; Lmaj promast: 95*

Results for CN(C)CCn1c(=N)n(CC(O)c2ccc(Cl)c(Cl)c2)c2ccccc21 (centres undefined) ?
MT stabilize HCS: 2; b-catenin transl: -2; HSV replic up: inactive; Dynein transport: 0.13; Lmaj promast: 100*

What do the screens show for `CCCCn1c(=O)[nH]c(=O)c2c1nc(-c1ccc(C)c([N+](=O)[O-])c1)n2CC`?
MT stabilize HCS: 2; b-catenin transl: -1; HSV replic up: inactive; Dynein transport: 0.56; Lmaj promast: 99*

How did Oc1ccccc1CN1CCC(C(O)(c2ccccc2)c2ccccc2)CC1 do in these assays?
MT stabilize HCS: 4; b-catenin transl: -1; HSV replic up: inactive; Dynein transport: 0.43; Lmaj promast: 56*

How did Cc1ccc(S(=O)(=O)Oc2ccc(/C=N/N=C3/NC(=O)C(CC(=O)O)S3)cc2)cc1 (centres undefined) do in these assays?
b-catenin transl: 0

How did N/C(=N\OC(=O)/C=C/c1ccccc1)c1ccccc1 do in these assays?
MT stabilize HCS: 1; HSV replic up: inactive; Dynein transport: -0.54; Lmaj promast: 11

What do the screens show for `COc1ccc2nc(N=Nc3c(O)ccc4ccccc34)sc2c1`?
MT stabilize HCS: 9; b-catenin transl: -3; HSV replic up: inactive; Dynein transport: 0.15; Lmaj promast: 99*

Results for COc1cccc(NC(=O)CN2CCC(C)CC2)c1 ?
MT stabilize HCS: 2; HSV replic up: inactive; Dynein transport: 0.22; Lmaj promast: -3

How did CCc1ccc(OCC(=O)N/N=C(\C)c2ccc(OC(F)F)cc2)cc1 do in these assays?
MT stabilize HCS: 4; b-catenin transl: 0; HSV replic up: inactive; Dynein transport: -0.23; Lmaj promast: 69*

How did COc1ccc(/C=C2/C(=O)ON=C2c2ccccc2)cc1OC do in these assays?
MT stabilize HCS: 2; b-catenin transl: -1; HSV replic up: inactive; Dynein transport: 1.2; Lmaj promast: 4

What do the screens show for `COc1cccc(C(C(=O)NC2CCCCC2)N(C(=O)c2ccccn2)c2cccnc2)c1` (centres undefined)?
MT stabilize HCS: 2; b-catenin transl: -2; HSV replic up: inactive; Dynein transport: -0.067; Lmaj promast: -2

What do the screens show for `CC1CC(C)CN(CCCNC(=O)c2csc3c2CCCC3)C1` (centres undefined)?
MT stabilize HCS: 1; b-catenin transl: 0; HSV replic up: inactive; Dynein transport: 2; Lmaj promast: 93*

Results for O=C(/C=C/c1ccccc1)NC(NC(=S)Nc1cccc(O)c1)C(Cl)(Cl)Cl (centres undefined) ?
MT stabilize HCS: 2; b-catenin transl: -3; HSV replic up: inactive; Dynein transport: 0.39; Lmaj promast: 93*

How did COCCN1C=C(C(=O)OC)C(c2cc(Br)c(OC)c(OC)c2)C(C(=O)OC)=C1 do in these assays?
MT stabilize HCS: 4; b-catenin transl: 0; HSV replic up: inactive; Dynein transport: -0.65; Lmaj promast: 100*

Results for COc1ccc(-n2cc(CNCCc3ncc(C)[nH]3)c(-c3ccccc3Cl)n2)cc1 ?
MT stabilize HCS: 2; b-catenin transl: 0; HSV replic up: inactive; Dynein transport: -0.45; Lmaj promast: 100*

What do the screens show for `C=CCn1c(O)c(N=NC(=S)Nc2cccc(C)c2)c2ccccc21`?
MT stabilize HCS: 3; b-catenin transl: 0; HSV replic up: inactive; Dynein transport: -0.6; Lmaj promast: 99*

Results for CCC(=O)N(Cc1cc(=O)[nH]c2ccccc12)c1ccccc1 ?
b-catenin transl: 0; HSV replic up: inactive; Dynein transport: 0.12

Results for Nc1ncc(Br)cc1S(=O)(=O)NCCC(=O)Nc1cccc(Cl)c1 ?
MT stabilize HCS: 2; b-catenin transl: 0; HSV replic up: inactive; Dynein transport: -0.26; Lmaj promast: 64*

How did CCN(CC)S(=O)(=O)c1cccc(C(=O)Nc2nc3cc4c(cc3s2)OCCO4)c1 do in these assays?
MT stabilize HCS: 1; b-catenin transl: 0; HSV replic up: inactive; Dynein transport: 0.046; Lmaj promast: 93*

What do the screens show for `CC(=O)Nc1ccc(-c2csc(NNC(=O)c3ccc(C)cc3)n2)cc1`?
MT stabilize HCS: 1; b-catenin transl: 0; HSV replic up: inactive; Dynein transport: 0.048; Lmaj promast: 9

Results for Cc1cc(C)c(C)c(OCCOCCNCc2ccccc2)c1 ?
MT stabilize HCS: 3; b-catenin transl: -4; HSV replic up: inactive; Dynein transport: 0.41; Lmaj promast: 77*

Results for OCC1(CC2CCCCO2)CCN(C/C=C/c2ccccc2)CC1 (centres undefined) ?
MT stabilize HCS: 5; b-catenin transl: 1; HSV replic up: inactive; Dynein transport: 0.31; Lmaj promast: 89*

What do the screens show for `COC(=O)N/N=C/c1ccc(OS(=O)(=O)c2ccc(C)cc2)c(OC)c1`?
MT stabilize HCS: 3; b-catenin transl: 0; HSV replic up: inactive; Dynein transport: -0.57; Lmaj promast: 20
